Measured values taken from ChEMBL document CHEMBL1153936, “Synthesis and pharmacological evaluation of (2-oxaadamant-1-yl)amines” (Bioorg Med Chem, 2009).
Calls of active or inactive are those of the source. The rule behind the calls is not given here.

Legend:
[1] = Antagonist activity against glutamate receptor in rat cerebellar granule neurons assessed as inhibition of glutamate-induced increase in intracellular calcium level by Fura-2 AM dye based fluorimetry; assay type: functional, cell-based
In short: (§1)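 Primary cerebellar granule neurons were grown on poly-L-lysine-coated glass coverslips and used after 7–14 days in vitro. Cells were loaded with 6 μM Fura-2 AM for 45 min. Fluorometry was done in Locke-Hepes buffer at 37 °C with mild agitation, recorded over 1200 s. Cells were stimulated with NMDA or glutamate at 100 μM plus 10 μM glycine. Test compound was then added at cumulative rising concentrations. IC50 came from variable-slope nonlinear regression of % inhibition. Values are means ± SEM, n ≥ 3 separate experiments on three culture batches.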

Glutamate NMDA receptor = assay: Antagonist activity against NMDA receptor in rat cerebellar granule neurons assessed as inhibition of NMDA -induced increase in intracellular calcium level by Fura-2 AM dye based fluorimetry; assay type: functional, cell-based; in short: as §1
Human alphaherpesvirus 1 = assay: Antiviral activity against HSV1 assessed as inhibition of viral replication; assay type: functional, organism-based
In short: (§2)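 Cell-culture virus replication assays. Inhibition of viral replication and compound cytotoxicity were scored by microscopic examination, then confirmed by a colorimetric MTS cell viability assay.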

Human alphaherpesvirus 2 = assay: Antiviral activity against HSV2 assessed as inhibition of viral replication; assay type: functional, organism-based; in short: as §2
Vaccinia virus = assay: Antiviral activity against Vaccinia virus assessed as inhibition of viral replication; assay type: functional, organism-based; details: Orthopoxvirus vaccinia
In short: (§3)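 Cell-culture virus replication assay. Inhibition of virus-induced effects and compound cytotoxicity were scored by microscopic examination and confirmed by colorimetric MTS cell-viability readout.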

Feline coronavirus = assay: Antiviral activity against Feline coronavirus assessed as inhibition of viral replication; assay type: functional, organism-based; in short: as §2
Human respirovirus 3 = assay: Antiviral activity against parainfluenza virus 3 assessed as inhibition of viral replication; assay type: functional, organism-based; in short: as §2
[2] = test system: Respiratory syncytial virus; assay: Antiviral activity against Respiratory syncytial virus assessed as inhibition of viral replication; assay type: functional, organism-based; in short: as §2
[3] = test system: Vesicular stomatitis virus; assay: Antiviral activity against Vesicular stomatitis virus assessed as inhibition of viral replication; assay type: functional, organism-based; in short: as §3
Sindbis virus = assay: Antiviral activity against Sindbis virus assessed as inhibition of viral replication; assay type: functional, organism-based; in short: as §2
Punta Toro virus = assay: Antiviral activity against Punta Toro virus assessed as inhibition of viral replication; assay type: functional, organism-based; in short: as §2
Coxsackievirus B4 = assay: Antiviral activity against Coxsackievirus B4 assessed as inhibition of viral replication; assay type: functional, organism-based; in short: as §2
[4] = test system: Mammalian orthoreovirus 1; assay: Antiviral activity against Reovirus 1 assessed as inhibition of viral replication; assay type: functional, organism-based; in short: as §2
Influenza A virus = assay: Antiviral activity against Influenza A virus (A/Puerto Rico/8/34(H1N1)) assessed as inhibition of viral replication; assay type: functional, organism-based; details: A/Puerto Rico/8/1934(H1N1); in short: as §3
Influenza A virus H3N2 = assay: Antiviral activity against Influenza A virus (A/Hong Kong/7/1987(H3N2)) assessed as inhibition of viral replication; assay type: functional, organism-based; in short: as §3
Influenza B virus = assay: Antiviral activity against Influenza B virus (B/Hong Kong/05/1972) assessed as inhibition of viral replication; assay type: functional, organism-based; in short: as §3
Trypanosoma brucei [5] = assay: Antitrypanosomal activity against Trypanosoma brucei 427 assessed as parasite growth inhibition after 48 hrs; assay type: functional, organism-based; details: Trypanosoma brucei, 427, 48 h
Trypanosoma brucei [6] = assay: Antitrypanosomal activity against Trypanosoma brucei 427 assessed as parasite growth inhibition up to 5 mg/mL after 48 hrs; assay type: functional, organism-based

Compound: CCN(CC)C12CC3CC(CC(CC)(C3)O1)C2
- IC50 [1]: 22 µM
- IC50 (Glutamate NMDA receptor): 14 µM

Compound: NC12CC3CC(C1)CC(c1ccccc1)(C3)O2
- IC50 [1]: 350 µM
- IC50 (Glutamate NMDA receptor): 226 µM
- Activity (Human alphaherpesvirus 1): inactive
- Activity (Human alphaherpesvirus 2): inactive
- Activity (Vaccinia virus): inactive
- Activity (Feline coronavirus): inactive
- Activity (Human respirovirus 3): inactive
- Activity [2]: inactive
- Activity [3]: inactive
- Activity (Sindbis virus): inactive
- Activity (Punta Toro virus): inactive
- Activity (Coxsackievirus B4): inactive
- Activity [4]: inactive
- Activity (Influenza A virus): inactive
- Activity (Influenza A virus H3N2): inactive
- Activity (Influenza B virus): inactive

Compound: CN(C)C12CC3CC(CC(C)(C3)O1)C2
- IC50 [1]: > 500 µM
- IC50 (Glutamate NMDA receptor): > 200 µM
- IC50 (Trypanosoma brucei [5]): 3.97 µM
- IC90 (Trypanosoma brucei [5]): 6.82 µM

Compound: CCC12CC3CC(CC(N)(C3)O1)C2
- IC50 [1]: 223 µM
- IC50 (Glutamate NMDA receptor): 83 µM

Compound: CN(CCc1ccccc1)C12CC3CC(CC(C3)O1)C2
- IC50 [1]: > 500 µM
- IC50 (Glutamate NMDA receptor): > 200 µM
- Activity (Trypanosoma brucei [6]): inactive

Compound: c1ccc(CCNC23CC4CC(CC(C4)O2)C3)cc1
- IC50 [1]: > 500 µM
- IC50 (Glutamate NMDA receptor): > 200 µM
- Activity (Trypanosoma brucei [6]): inactive

Compound: CN(Cc1ccccc1)C12CC3CC(CC(C3)O1)C2
- IC50 [1]: > 500 µM
- IC50 (Glutamate NMDA receptor): > 200 µM
- Activity (Trypanosoma brucei [6]): inactive

Compound: NC12CC3CC(CC(C3)O1)C2
- IC50 [1]: > 500 µM
- IC50 (Glutamate NMDA receptor): > 200 µM
- Activity (Human alphaherpesvirus 1): inactive
- Activity (Human alphaherpesvirus 2): inactive
- Activity (Vaccinia virus): inactive
- Activity (Feline coronavirus): inactive
- Activity (Human respirovirus 3): inactive
- Activity [2]: inactive
- Activity [3]: inactive
- Activity (Sindbis virus): inactive
- Activity (Punta Toro virus): inactive
- Activity (Coxsackievirus B4): inactive
- Activity [4]: inactive
- Activity (Influenza A virus): inactive
- Activity (Influenza A virus H3N2): inactive
- Activity (Influenza B virus): inactive
- Activity (Trypanosoma brucei [6]): inactive

Compound: CCC12CC3CC(C1)CC(NN)(C3)O2
- IC50 [1]: > 500 µM

Compound: CCC12CC3CC(C1)CC(N(C)Cc1ccccc1)(C3)O2
- IC50 [1]: > 500 µM
- IC50 (Glutamate NMDA receptor): > 200 µM

Compound: CCC12CC3CC(C1)CC(N(C)C)(C3)O2
- IC50 [1]: 106 µM
- IC50 (Glutamate NMDA receptor): 55 µM
- IC50 (Trypanosoma brucei [5]): 10.9 µM
- IC90 (Trypanosoma brucei [5]): 15.5 µM

Compound: c1ccc(CN(Cc2ccccc2)C23CC4CC(CC(C4)O2)C3)cc1
- IC50 [1]: > 500 µM
- IC50 (Glutamate NMDA receptor): > 200 µM
- Activity (Trypanosoma brucei [6]): inactive

Compound: CNC12CC3CC(CC(C3)O1)C2
- IC50 [1]: > 500 µM
- IC50 (Glutamate NMDA receptor): > 200 µM
- Activity (Human alphaherpesvirus 1): inactive
- Activity (Human alphaherpesvirus 2): inactive
- Activity (Vaccinia virus): inactive
- Activity (Feline coronavirus): inactive
- Activity (Human respirovirus 3): inactive
- Activity [2]: inactive
- Activity [3]: inactive
- Activity (Sindbis virus): inactive
- Activity (Punta Toro virus): inactive
- Activity (Coxsackievirus B4): inactive
- Activity [4]: inactive
- Activity (Influenza A virus): inactive
- Activity (Influenza A virus H3N2): inactive
- Activity (Influenza B virus): inactive
- Activity (Trypanosoma brucei [6]): inactive

Compound: CC(N)C12CC3CC(CC(C3)C1)C2 (stereo not given) [RIMANTADINE]
- IC90 (Trypanosoma brucei [5]): 14 µM

Compound: CC12CC3CC(C1)CC(N)(C3)O2
- IC50 [1]: > 500 µM
- IC50 (Glutamate NMDA receptor): > 200 µM

Compound: CC12CC3CC(C1)CC(NN)(C3)O2
- IC50 [1]: > 500 µM
- IC50 (Glutamate NMDA receptor): > 200 µM

Compound: CCC12CC3CC(C1)CC(NCc1ccccc1)(C3)O2
- IC50 [1]: > 500 µM
- IC50 (Glutamate NMDA receptor): > 200 µM

Compound: c1ccc(CNC23CC4CC(CC(C4)O2)C3)cc1
- IC50 [1]: > 500 µM
- IC50 (Glutamate NMDA receptor): > 200 µM
- Activity (Human alphaherpesvirus 1): inactive
- Activity (Human alphaherpesvirus 2): inactive
- Activity (Vaccinia virus): inactive
- Activity (Feline coronavirus): inactive
- Activity (Human respirovirus 3): inactive
- Activity [2]: inactive
- Activity [3]: inactive
- Activity (Sindbis virus): inactive
- Activity (Punta Toro virus): inactive
- Activity (Coxsackievirus B4): inactive
- Activity [4]: inactive
- Activity (Influenza A virus): inactive
- Activity (Influenza A virus H3N2): inactive
- Activity (Influenza B virus): inactive
- Activity (Trypanosoma brucei [6]): inactive

Compound: NNC12CC3CC(C1)CC(c1ccccc1)(C3)O2
- IC50 [1]: > 500 µM

Compound: NC12CC3CC(C1)CC(C1CCCCC1)(C3)O2
- IC50 [1]: > 500 µM
- IC50 (Glutamate NMDA receptor): 94 µM
- Activity (Human alphaherpesvirus 1): inactive
- Activity (Human alphaherpesvirus 2): inactive
- Activity (Vaccinia virus): inactive
- Activity (Feline coronavirus): inactive
- Activity (Human respirovirus 3): inactive
- Activity [2]: inactive
- Activity [3]: inactive
- Activity (Sindbis virus): inactive
- Activity (Punta Toro virus): inactive
- Activity (Coxsackievirus B4): inactive
- Activity [4]: inactive
- Activity (Influenza A virus): inactive
- Activity (Influenza A virus H3N2): inactive
- Activity (Influenza B virus): inactive

Compound: CCC12CC3CC(C1)CC(NC)(C3)O2
- IC50 [1]: 108 µM
- IC50 (Glutamate NMDA receptor): 32 µM
- Activity (Human alphaherpesvirus 1): inactive
- Activity (Human alphaherpesvirus 2): inactive
- Activity (Vaccinia virus): inactive
- Activity (Feline coronavirus): inactive
- Activity (Human respirovirus 3): inactive
- Activity [2]: inactive
- Activity [3]: inactive
- Activity (Sindbis virus): inactive
- Activity (Punta Toro virus): inactive
- Activity (Coxsackievirus B4): inactive
- Activity [4]: inactive
- Activity (Influenza A virus): inactive
- Activity (Influenza A virus H3N2): inactive
- Activity (Influenza B virus): inactive

Compound: NC12CC3CC(CC(C3)C1)C2 [AMANTADINE]
- IC50 (Trypanosoma brucei [5]): > 130 µM
